Test results reported in ChEMBL document CHEMBL1144224, “Molecular design to enhance the penetration into the retina via ocular instillation” (Bioorg Med Chem Lett, 2008).

Columns and labels:
[1] = AUC (0 to 4 hrs) in Japanese white rabbit aqueous humor after ocular instillation of 1% suspension; type: ADME, Oryctolagus cuniculus; design: time < 4 hr; details: topical or ocular
Method in brief: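 Rabbit eyes given topical drops of 1% suspension or solution. Aqueous humor drug levels measured over 0–4 h, with n = 3-4 eyes per time point. AUC0–4h is calculated from the mean level-time curve.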

[2] = Octanol-water partition coefficient, log P of the compound; type: physicochemical
Method in brief: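 Log P measured as the partition coefficient between n-octanol and water.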

[3] = AUC (0 to 4 hrs) in Japanese white rabbit retina after ocular instillation of 1% suspension; type: ADME, tissue-based, Oryctolagus cuniculus; design: time < 4 hr; details: topical or ocular
Method in brief: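 Rabbit eyes given topical drops of 1% suspension or solution. Retinal drug levels measured over 0–4 h, with n = 3-4 eyes per time point. AUC0–4h is calculated from the mean level-time curve.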

[4] = Plasma AUC (0 to 4 hrs) in cynomolgus monkey at 10 mg/kg, po; type: ADME, organism-based, Macaca fascicularis; design: time < 4 hr, dose 10 mg/kg, route oral
Method in brief: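 Cynomolgus monkeys dosed orally at 10 mg/kg as a 0.2% suspension or solution in 0.5% carboxymethyl cellulose. Plasma drug levels followed over 0–4 h (n = 3-6), and AUC0–4h is derived from the plasma level-time curve.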

[5] = Drug concentration in rat retina at 10 mg/kg, po after 4 hrs; type: ADME, organism-based; design: dose 10 mg/kg, route oral; details: read-out: Drug uptake
[6] = Drug concentration in rat retina at 10 mg/kg, po at Tmax time; type: ADME, organism-based; design: dose 10 mg/kg, route oral; details: in vivo, read-out: Drug uptake

Which AUC(0-t) at 4 h [1] does the source give for `COCCOCCOCCOCCOCCOC(=O)N[C@@H](CC(C)C)C(=O)N[C@@H](Cc1ccccc1)C(=O)C(=O)NC1CC1` here?
Its AUC(0-t) at 4 h is 1.96 µM·h.

What about the logP [2] of the same molecule?
Its logP is 0.72.

What about the AUC(0-t) at 4 h [3] of the same molecule?
Its AUC(0-t) at 4 h is 2.99 µM·h.

With `COCCOCCOCCOCCOC(=O)N[C@@H](CC(C)C)C(=O)N[C@@H](Cc1ccccc1)C(=O)C(=O)NC1CC1` as the molecule, how does the AUC(0-t) at 4 h [1] read?
Its AUC(0-t) at 4 h is 5.89 µM·h.

What about the logP [2] of the same molecule?
Its logP is 0.7.

And the AUC(0-t) at 4 h [4]?
The AUC(0-t) at 4 h was 1.61 µM·h.

What about the AUC(0-t) at 4 h [3] of the same molecule?
Its AUC(0-t) at 4 h is 7.12 µM·h.

Which AUC(0-t) at 4 h [1] does the source give for `COCCOCCOC(=O)N[C@@H](CC(C)C)C(=O)N[C@@H](Cc1ccccc1)C(=O)C(=O)NC1CC1` here?
Its AUC(0-t) at 4 h is 1.55 µM·h.

What about the concentration at 4 h [5] of the same molecule?
Its concentration at 4 h is 200 nM.

And the logP [2]?
Its logP is 0.91.

What about the AUC(0-t) at 4 h [4] of the same molecule?
Its AUC(0-t) at 4 h is 2.43 µM·h.

And the concentration [6]?
Its concentration is 400 nM.

What about the AUC(0-t) at 4 h [3] of the same molecule?
The AUC(0-t) at 4 h was 2.37 µM·h.

For `COCCOC(=O)N[C@@H](CC(C)C)C(=O)N[C@@H](Cc1ccccc1)C(=O)C(=O)NC1CC1`, which AUC(0-t) at 4 h [1] is on record?
Its AUC(0-t) at 4 h is 1.9 µM·h.

And the logP [2]?
Its logP is 1.

What about the AUC(0-t) at 4 h [4] of the same molecule?
The AUC(0-t) at 4 h was 1.88 µM·h.

What about the AUC(0-t) at 4 h [3] of the same molecule?
The AUC(0-t) at 4 h was 1.32 µM·h.

For `COCCOCCOCCOC(=O)N[C@@H](CC(C)C)C(=O)N[C@@H](Cc1ccccc1)C(=O)C(=O)NC1CC1`, which AUC(0-t) at 4 h [1] is on record?
The AUC(0-t) at 4 h was 7.88 µM·h.

What about the logP [2] of the same molecule?
Its logP is 0.93.

What about the AUC(0-t) at 4 h [4] of the same molecule?
Its AUC(0-t) at 4 h is 1.6 µM·h.

What about the AUC(0-t) at 4 h [3] of the same molecule?
Its AUC(0-t) at 4 h is 13.1 µM·h.
